Test system: KRAS2 G12D RNA
Experiment: CD thermal melting of TO-PNA-peptide:RNA duplexes
Assay type: binding
Outline: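 Gel-purified synthetic RNA 20mers were annealed with the test compound at 1 μM each (final) in sodium phosphate, 1.0 M NaCl, 5 mM EDTA, pH 7.2, by heating at 95 °C for 10 min and then cooling for 10 min. CD at 265 nm was tracked over a 25→95 °C ramp at 0.5 °C/min, with baseline slopes subtracted. Tm was taken as the first-derivative maximum (two-state model); n = 3, ± SD.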

GCCATOTCAGCTCC-AEEA-D(Cys-Ser-Lys-Cys) (disulfide) [TO2]
Tm decrease relative to TO1 (12mer) KRAS2 G12D duplex: 2 °C

Reference: article PMC4166030 (Bioconjugate Chemistry, 2014)
